From PubChem
A selection: hits, their analogues and other compounds. The true share with any hit is near 1.7%.
Runt-SMMHC FRET = inhibitors of RUNX1 Runt–CBFb-SMMHC binding, primary screen, biochemical, FRET, Cerulean-Runt, Venus-CBFb-SMMHC, uHTS; Runt-related transcription factor 1 (Homo sapiens) + Core-binding factor subunit beta …; Cerulean-Runt/Venus-CBFb-SMMHC FRET ratio 530/480, 1 h; inhibition, % at 20 µM; actives 0.74% (n = 220,000);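 active means mean inhibition across duplicate retests at 20 µM reaching about 50%, limit read from the data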;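 further: 0% = DMSO wells and 100% = wells with excess untagged CBFb-SMMHC; inhibitors lower the FRET ratio by blocking Runt binding to CBFb-SMMHC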
Runt-CBFb FRET = inhibitors of RUNX1 Runt–CBFb binding, primary screen, biochemical, FRET, Cerulean-Runt, Venus-CBFb, uHTS | Runt-related transcription factor 1 (Homo sapiens) + Core-binding factor subunit beta … | Cerulean-Runt/Venus-CBFb FRET ratio 530/480, 1 h | inhibition, % at 20 µM | actives 0.46% (n = 220,000);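 active means inhibition over about 50% at 20 µM in the single-dose screen, limit read from the data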;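 further: 0% = DMSO wells and 100% = excess unlabeled CBFb competitor control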
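Measured by: fluorescence energy transfer, 422 nm excitation, 530/480 nm emission; test system: Cerulean-tagged RUNX1 Runt domain (FRET donor) fusion protein; buffer or medium: Tris pH 7.5 buffer with BSA; compound: one dose, 20 µM compound, 1% DMSO; times: two 1 h room-temperature incubations shielded from light; benchmarks: unlabeled CBFb 5 µM, positive control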
Hck Nef HTS = inhibitors of Nef-activated human Hck kinase, primary screen, biochemical, Z-Lyte FRET, 384-well, Hck-YEEI | actives 0.68% (n = 220,000) | Recombinant Hck-YEEI plus Nef, Z-Lyte FRET kinase assay | inhibition, % at 20 µM | Tyrosine-protein kinase HCK (Homo sapiens), P08631;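 active means Hck-Nef kinase inhibition above about 50%, limit read from the data; inactive means inhibition below that limit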;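 further: 0% = DMSO with Hck plus Nef and 100% = Hck alone without Nef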
Target sequence (P08631 whole entry, looked up): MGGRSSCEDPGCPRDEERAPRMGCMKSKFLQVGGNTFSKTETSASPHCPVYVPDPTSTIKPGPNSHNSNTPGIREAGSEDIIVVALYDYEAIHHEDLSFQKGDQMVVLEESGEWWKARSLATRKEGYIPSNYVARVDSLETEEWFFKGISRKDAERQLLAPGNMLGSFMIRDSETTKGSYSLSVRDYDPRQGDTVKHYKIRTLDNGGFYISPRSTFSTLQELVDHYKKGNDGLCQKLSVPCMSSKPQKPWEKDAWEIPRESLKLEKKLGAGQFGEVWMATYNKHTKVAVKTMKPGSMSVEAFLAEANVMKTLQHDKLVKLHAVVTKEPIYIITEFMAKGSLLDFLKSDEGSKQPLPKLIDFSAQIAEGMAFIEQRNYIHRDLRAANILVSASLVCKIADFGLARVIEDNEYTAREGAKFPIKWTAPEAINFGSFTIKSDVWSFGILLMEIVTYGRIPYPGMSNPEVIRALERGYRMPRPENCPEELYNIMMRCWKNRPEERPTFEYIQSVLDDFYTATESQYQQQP
RanGTP-Impb inh = inhibitors of RanGTP-importin-beta interaction, primary screen, biochemical, FRET, CFP-Ran, YFP-importin-beta, homogeneous | actives 1.1% (n = 300,000) | inhibition, % (test concentration not listed) | cell-free CFP-Ran/YFP-importin-beta FRET ratio | Ran GTPase (GTP-bound) - importin-beta complex;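 active means more than half of the replicate wells show a fall in the fluorescence ratio signal beyond about 16%, limit read from the data, passing the limit was not always enough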;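 further: 0% = DMSO wells and 100% = Ran loaded with GDP instead of GTP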
* = called active by the depositor.

`O=C(COC(=O)c1cccs1)NCc1ccco1` gave Runt-SMMHC FRET 3, Runt-CBFb FRET -1 and RanGTP-Impb inh -2.
Cc1ccc(S(=O)(=O)N(C)CC(=O)N2CCOCC2)cc1 was read as Runt-SMMHC FRET -2, Runt-CBFb FRET 2, Hck Nef HTS 7 and RanGTP-Impb inh 2.
For COc1ccc(OCC(=O)Nc2nc3ccccc3[nH]2)cc1 the results were Runt-SMMHC FRET 1, Runt-CBFb FRET 1, Hck Nef HTS -1 and RanGTP-Impb inh inconclusive.
For COc1ccc2oc(C(=O)OCC(=O)N(C)c3c(N)n(Cc4ccccc4)c(=O)[nH]c3=O)c(C)c2c1 the results were RanGTP-Impb inh -1.
`Cc1ccc(C)c(NC(=S)NCCCN2CCOCC2)c1` gave Runt-SMMHC FRET -6, Runt-CBFb FRET 0, Hck Nef HTS 1 and RanGTP-Impb inh -2.
CCCCCCCCCCCCS(=O)(=O)CCC(=O)O was read as Runt-SMMHC FRET -1, Runt-CBFb FRET 3, Hck Nef HTS 19 and RanGTP-Impb inh 3.
`O=C(O)c1cccc(N/N=C/c2ccc(-c3ccccc3)cc2)c1` gave Runt-SMMHC FRET -11, Runt-CBFb FRET -10, Hck Nef HTS 4 and RanGTP-Impb inh 2.
`Cc1ncc(CO)c(/C=N/NC(=O)c2ccc(Br)cc2)c1O` gave Runt-SMMHC FRET 58*, Runt-CBFb FRET 19, Hck Nef HTS -4 and RanGTP-Impb inh 21*.
Screening CC(C(=O)O)N1C(=O)C2C3CC(C2C1=O)C1C(c2ccccc2)c2sc(=O)[nH]c2SC31 (centres undefined) returned Runt-SMMHC FRET 12, Runt-CBFb FRET 18, Hck Nef HTS 0 and RanGTP-Impb inh 74*.
For COc1cc2c(cc1OC)C(c1cc(Br)ccc1F)N(C(=O)CCl)CC2 (centres undefined) the results were RanGTP-Impb inh 2.
For CCOCCCn1c(=NC(=O)c2ccco2)c(C(=O)OCC)cc2c(=O)n3cccc(C)c3nc21 the results were Runt-SMMHC FRET 81*, Runt-CBFb FRET 12, Hck Nef HTS 133* and RanGTP-Impb inh 152*.
COc1cc2c(C(=O)Nc3ccc4c(c3)OCO4)cn(CC(C)C)c(=O)c2cc1OC was read as Runt-SMMHC FRET 1, Runt-CBFb FRET -14, Hck Nef HTS 8 and RanGTP-Impb inh 22*.
CC1(C)CC(=O)C/C(=N/NC(=O)c2ccc(-c3ccccc3)cc2)C1 was read as Runt-SMMHC FRET -5, Runt-CBFb FRET -1, Hck Nef HTS 4 and RanGTP-Impb inh 24*.
For O=C1OCC2OC(O)C(O)C(O)C2OC(=O)c2cc(O)c(O)c(O)c2-c2c(O)c(O)c3oc(=O)c4c(c(O)c(O)c5oc(=O)c2c3c54)-c2c1cc(O)c(O)c2O (centres undefined) the results were Runt-SMMHC FRET 6, Runt-CBFb FRET 43 and Hck Nef HTS 4.
CCOCCCNC(=S)N1CCCN(c2nc3cc(C)ccc3cc2C#N)CC1 was read as Runt-SMMHC FRET 76*, Runt-CBFb FRET 10, Hck Nef HTS 20 and RanGTP-Impb inh 4.
Screening Cc1cccn2c(=O)c3cc(S(=O)(=O)c4ccccc4)c(=N)n(Cc4ccco4)c3nc12 returned Hck Nef HTS 31 and RanGTP-Impb inh 93*.
Screening Cc1ccc(C2C3=C(CC(C)(C)CC3=O)Nc3[nH]c(=S)[nH]c(=O)c32)cc1 (centres undefined) returned Runt-SMMHC FRET 71* and Runt-CBFb FRET 18.
For NCCCC[C@H]1CNC(=O)C(=O)N1CCc1cccc(F)c1 the results were Runt-SMMHC FRET -6, Runt-CBFb FRET 2, Hck Nef HTS 17 and RanGTP-Impb inh -15.
Cc1c(Cc2ccccc2)c(=O)oc2c(O)c(O)ccc12 was read as Runt-SMMHC FRET 8, Runt-CBFb FRET 19, Hck Nef HTS -24 and RanGTP-Impb inh -1.
Cc1cc(=O)n2c3ccccc3n(CC(O)CN3CCOCC3)c2c1C#N (centres undefined) was read as Runt-SMMHC FRET 1, Runt-CBFb FRET -1, Hck Nef HTS -7 and RanGTP-Impb inh 130*.
For CCOCCCNC(=S)N1CCCN(c2nc3c(C)c(C)ccc3cc2C#N)CC1 the results were Hck Nef HTS 18 and RanGTP-Impb inh 51*.
Cc1ccc(S(=O)(=O)NC(=O)COc2ccccc2C(N)=O)cc1 was read as Runt-SMMHC FRET -4, Runt-CBFb FRET 2, Hck Nef HTS 0 and RanGTP-Impb inh 28*.
CC(=O)C1=C(c2ccccc2)OC(N)=C(C#N)C1c1ccccc1F (centres undefined) was read as Runt-SMMHC FRET -6, Runt-CBFb FRET -5, Hck Nef HTS 9 and RanGTP-Impb inh 2.
For COc1ccccc1/C=C/C=N/Nc1cccc(C(=O)O)c1 the results were RanGTP-Impb inh 76*.
Cc1cc2c(c(=O)n1C)C(Cc1ccccc1)C(C#N)=C(N)O2 (centres undefined) was read as Runt-SMMHC FRET 146*, Runt-CBFb FRET 123*, Hck Nef HTS 2 and RanGTP-Impb inh 63*.
`CN(C)S(=O)(=O)c1ccc2[nH]cc(/C=C/c3nc4ccccc4c(=O)n3-c3ccccc3)c2c1` gave Runt-SMMHC FRET -35, Runt-CBFb FRET -46, Hck Nef HTS 1 and RanGTP-Impb inh 29*.
Screening COCCCn1c(=S)[nH]c2c(sc3ccccc32)c1=O returned Runt-SMMHC FRET 46, Runt-CBFb FRET 23, Hck Nef HTS -14 and RanGTP-Impb inh 0.
For Cc1cc(/C=C2\SC(=O)N(C)C2=O)c(C)n1-c1ccc(O)cc1 the results were RanGTP-Impb inh -2.
For CCOC(=O)N1CCC(Nc2nc3ccccc3nc2NS(=O)(=O)c2ccc(Cl)cc2)CC1 the results were Runt-SMMHC FRET 34, Runt-CBFb FRET 11, Hck Nef HTS 1 and RanGTP-Impb inh 19*.
`O=[N+]([O-])c1ccc(S(=O)(=O)NCC2COc3ccccc3O2)cc1` (centres undefined) gave RanGTP-Impb inh 187*.
CCCCCCc1cc2cc(C(=O)Nc3ccccc3OC)c(=O)oc2cc1O was read as Runt-SMMHC FRET 63*, Runt-CBFb FRET 133*, Hck Nef HTS 15 and RanGTP-Impb inh 93*.
Screening C=CCn1c(=O)c(C#N)cc2c(=O)n3ccccc3nc21 returned Runt-SMMHC FRET 79*, Runt-CBFb FRET 10, Hck Nef HTS 155* and RanGTP-Impb inh 75*.
Screening CCOC(=O)C1=C(O)/C(=C/c2cc(OC)c(OC)c(OC)c2)SC1=Nc1ccc(OC)cc1 returned Runt-SMMHC FRET -12, Hck Nef HTS -1 and RanGTP-Impb inh 0.
